For assay [1], the target named is Matrix metalloproteinase-14 (Homo sapiens, UniProt P50281). Nature of the assay: Inhibition of recombinant human MMP14 (Tyr112 to Arg298 residues) expressed in Escherichia coli using Ac-Pro-Leu-Gly-S-Leu-Leu-Gly-OEt as substrate after 1 hr measured at 1 min time interval for 30 mins by microplate photometric method. Put shortly:
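Commercial MMP kits; compound preincubated with enzyme before chromogenic substrate was added. Reactions at 37 °C for 1 h, with at least six inhibitor concentrations in triplicate. Absorbance at 410 nm read every 1 min for 30 min. NNGH used as reference inhibitor. IC50 taken from semi-logarithmic dose-response plots.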

For assay [2], the system named is K562. Nature of the assay: Induction of apoptosis in human K562 cells assessed as late apoptotic cells at 2.5 uM after 48 hrs by Annexin V-FITC/propidium iodide staining based flow cytometry (reference value: 0.3%). The class given is functional. For orientation: A flow cytometer gives signals particle by particle.
Assay [3] relates to K562. Nature of the assay: Induction of apoptosis in human K562 cells assessed as late apoptotic cells at 10 uM after 48 hrs by Annexin V-FITC/propidium iodide staining based flow cytometry (reference value: 0.3%). It is filed as functional.
For assay [4], the system named is K562. Nature of the assay: Anti-invasive activity against human K562 cells assessed as at 2.5 uM after 24 hrs by CyQuantGR dye based fluorimetric QCM EC matrix assay relative to control. Conditions: K562, 24 h. It is filed as functional. In short, it runs like this:
(§1)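 K562 cells (1X10^6 cells/ml) starved overnight in FBS-free medium, then placed in inserts in FBS-free medium with 5% BSA, with 5% FBS medium below as chemoattractant. Treated at 2.5, 5 and 10 μM in triplicate for 24 h alongside an untreated control. Invaded cells were detached, stained with CyQuantGR and read by fluorescence (ex 480/em 520 nm). Results given as % of control, mean ± SD.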

The subject of assay [5] is K562. The experiment in a line: Anti-invasive activity against human K562 cells at 10 uM after 24 hrs by CyQuantGR dye based fluorimetric QCM EC matrix assay relative to control. The class given is functional. Conditions: K562, 24 h. In short, it runs like this:
as §1

Assay [6] has as its system K562. Nature of the assay: Anti-invasive activity against human K562 cells after 24 hrs by CyQuantGR dye based fluorimetric QCM EC matrix assay. The class given is functional, cell-based. In short, it runs like this: as §1
The test system of assay [7] is K562. The experiment in a line: Induction of apoptosis in human K562 cells assessed as DNA nick generation after 48 hrs by DAPI staining based fluorescence microscopic method.
Assay [8] deals with K562. Nature of the assay: Downregulation of MMP2 protein expression in human K562 cells assessed as MMP2 negative population at 5 uM after 48 hrs by FITC staining based flow cytometry (reference value: 1.6%).

Activity calls are given as the source filed them. No cut-off for these calls is given here.

This is an account of results in ChEMBL document CHEMBL4130487, “A pentanoic acid derivative targeting matrix metalloproteinase-2 (MMP-2) induces apoptosis in a chronic myeloid leukemia cell line” (Eur J Med Chem, 2017).

For `CCCCCNC(=O)CC[C@H](NS(=O)(=O)c1ccc([N+](=O)[O-])cc1)C(=O)O`, the IC50 in assay [1] was found to be 436 µM. Also, the Activity with K562 [2] is 11.6%; in the assay on K562 [3] it was 10.3%; with K562 [6], “Dose-dependent effect”; in the assay with K562 [8] it was 81.1%. The inhibition at 2.5 µM in the assay with K562 [4] is 12.4%. For the same molecule, 10 µM produced 24.1% inhibition with K562 [5]. The outcome with K562 [7] was Active.

The term IC50 denotes the concentration that inhibits the measured activity by half. By inhibition is commonly meant the percentage by which the read-out fell short of the control.
